# From ChEMBL document CHEMBL1156777, “Synthesis and antiprotozoal activity of cationic 1,4-diphenyl-1H-1,2,3-triazoles” (J Med Chem, 2010)
# Key:
# [1] = test system: Trypanosoma brucei rhodesiense; assay: Antitrypanosomal activity against Trypanosoma brucei rhodesiense STIB900 infected in NMRI mouse assessed as mean parasitemia relaps day at 20 mg/kg, ip; format: functional; details: route intraperitoneal
# Outline: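 Female NMRI mice were infected ip with 2 × 10⁴ STIB900 bloodstream forms, in groups of four. Compound in 10% DMSO/distilled water was given ip at 5 mg/kg daily on days 3–6 postinfection, with untreated infected controls. Tail-blood parasitaemia was checked on days 7 and 10, then twice weekly to day 30 and weekly to day 60. Relapse day was recorded for mean relapse day.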
# [2] = test system: Trypanosoma brucei rhodesiense; assay: Antitrypanosomal activity against Trypanosoma brucei rhodesiense STIB900 infected in NMRI mouse assessed as mean parasitemia relaps day at 5 mg/kg, ip; format: functional; details: route intraperitoneal
# Outline: (§1)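 Female NMRI mice infected ip with 2 × 10⁴ STIB900 bloodstream forms. Groups of four dosed ip daily on days 3–6 postinfection; compounds in DMSO diluted with water to 10% final DMSO. Untreated infected controls. Tail-blood parasitaemia checked on days 7 and 10, twice weekly to day 30, then weekly to day 60. Relapse day recorded for mean relapse day; cure means parasite-free survival to day 60.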
# L6 = assay: Cytotoxicity against rat L6 cells after 70 hrs by alamar blue assay; format: cell-based; details: L6, 70 h
# Outline: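 Cells were exposed to serial dilutions for 70 h at 37 °C, 5% CO₂, then given resazurin for 2–3 h. IC50 came from sigmoidal curves; two independent runs in duplicate. Top concentration was 90 μg/mL, converted to μM by molecular weight.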
# [3] = test system: Trypanosoma brucei rhodesiense; assay: Antitrypanosomal activity against Trypanosoma brucei rhodesiense STIB900 after 70 hrs by alamar blue assay; format: functional, organism-based; details: STIB900, 70 h
# [4] = Selectivity index, ratio of IC50 for rat L6 cells to IC50 for Trypanosoma brucei rhodesiense STIB900; format: toxicity, cell-based; details: read-out: Ratio IC50
# Outline: (§2)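 Each index is L6 IC50 divided by parasite IC50. L6 values are from the 70 h resazurin assay. T. b. rhodesiense STIB900 values are from the 70 h resazurin assay. P. falciparum K1 values are from erythrocytic-stage [³H]-hypoxanthine incorporation: 48 h drug exposure, then 24 h with label. L. donovani values are from the 72 h axenic amastigote CellTiter assay.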
# Plasmodium falciparum = assay: Antiplasmodial activity against chloroquine-resistant Plasmodium falciparum K1 infected in human erythrocytes after 48 hrs assessed as [3H]hypoxanthine incorporation by liquid scintillation counting; format: functional, organism-based
# [5] = Selectivity index, ratio of IC50 for rat L6 cells to IC50 for Plasmodium falciparum K1; format: toxicity, cell-based; details: read-out: Ratio IC50; outline: as §2
# Leishmania donovani = assay: Antileishmanial activity against Leishmania donovani MHOM/SD/62/1S-CL2D; format: functional, organism-based
# Outline: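 Axenic amastigotes (MHOM/SD/62/1S-CL2_D) adapted from promastigotes and grown in amastigote medium at 37 °C. 6 × 10⁴ parasites per well were exposed to 2-fold serial dilutions for 72 h at 37 °C in humidified 5% CO₂. Growth was read with tetrazolium CellTiter reagent as absorbance at 490 nm. IC50 came from a four-parameter dose–response fit; duplicate determinations were averaged.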
# [6] = Selectivity index, ratio of IC50 for rat L6 cells to IC50 for Leishmania donovani MHOM/SD/62/1S-CL2D; format: toxicity, cell-based; details: read-out: Ratio IC50; outline: as §2
# Mus musculus [7] = assay: Toxicity in NMRI mouse infected with Trypanosoma brucei rhodesiense STIB900 assessed as survival at 5 mg/kg, ip after administered for 4 consecutive days from day 3 postinfection measured after 7 to 30 days; format: organism-based; parameters: dose 5 mg/kg, route intraperitoneal; details: in vivo; outline: as §1
# Mus musculus [8] = assay: Toxicity in NMRI mouse infected with Trypanosoma brucei rhodesiense STIB900 assessed as survival at 1 mg/kg, ip after administered for 4 consecutive days from day 3 postinfection measured after 7 to 30 days; format: organism-based; parameters: dose 1 mg/kg, route intraperitoneal; details: in vivo; outline: as §1
# Mus musculus [9] = assay: Toxicity in NMRI mouse infected with Trypanosoma brucei rhodesiense STIB900 assessed as survival at 0.5 mg/kg, ip after administered for 4 consecutive days from day 3 postinfection measured after 7 to 30 days; format: organism-based; parameters: dose 0.5 mg/kg, route intraperitoneal; details: in vivo; outline: as §1
# [10] = test system: Trypanosoma brucei rhodesiense; assay: Antitrypanosomal activity against Trypanosoma brucei rhodesiense STIB900 infected in NMRI mouse assessed as mean parasitemia relaps day at 10 mg/kg, ip; format: functional; details: route intraperitoneal
# Outline: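 Single-dose ip regimen at 10 mg/kg in female NMRI mice infected ip with 2 × 10⁴ STIB900 bloodstream forms, four mice per group. Dosing solution was DMSO diluted with water to 10% final DMSO. Tail-blood parasitaemia followed to day 60 postinfection, with relapse day recorded; untreated infected controls.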
# [11] = test system: Trypanosoma brucei rhodesiense; assay: Antitrypanosomal activity against Trypanosoma brucei rhodesiense STIB900 infected in NMRI mouse assessed as mean parasitemia relaps day at 0.5 mg/kg, ip; format: functional; details: route intraperitoneal; outline: as §1
SMILES,Activity [1],Activity [2],IC50 (L6),IC50 [3],selectivity ratio [4],IC50 (Plasmodium falciparum),selectivity ratio [5],IC50 (Leishmania donovani),selectivity ratio [6],Activity (Mus musculus [7]),Activity (Mus musculus [8]),Activity (Mus musculus [9]),Activity [10],Activity [11]
N=C(N)c1ccc(OCCCCCOc2ccc(C(=N)N)cc2)cc1 [PENTAMIDINE],26 days,20 days,,,,,,,,,,,,
Cl.Cl.N=C(N)c1ccc(-c2cn(-c3ccc(C(=N)N)cc3)nn2)cc1,,,8.1 µM,0.004 µM,2020,0.002 µM,4050,9.1 µM,< 1,Non-toxic,Non-toxic,Toxic,27 days,25.5 days
